Series [1] has as its system Mus musculus. Briefly: Antiinflammatory activity in zymosan induced C57BL/6 mouse model of lung injury assessed as reduction in collagen deposition at 4 mg/kg, ip pretreated for 3 days followed by zymosan challenge and measured after 24 hrs by hydroxyproline assay. It counts as functional, organism-based. In short, it runs like this: (§1)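 Male C57BL/6 mice dosed i.p. for 3 days, then given zymosan (4 mg/kg, i.t.) or saline. Lungs harvested 24 h later. Right lung fixed in 10% formalin, embedded in paraffin, cut into 5 μm sections, stained with H&E or Masson's trichrome and examined by microscopy. Collagen also measured by hydroxyproline assay on lung lysates. Mean ± SD, n≥4.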

The species entered for series [2] is Mus musculus. Briefly: Antiinflammatory activity in mouse MHS cells assessed as reduction in zymosan-induced iNOS protein expression preincubated for 30 mins followed by zymosan challenge and measured after 6 to 24 hrs by Western blotting analysis. It counts as functional, cell-based.
For series [3], the species on record is Mus musculus. Briefly: Antiinflammatory activity in mouse MHS cells assessed as reduction in zymosan-induced TNFalpha mRNA expression preincubated for 30 mins followed by zymosan challenge and measured after 6 to 24 hrs by TRIzol reagent based qRT-PCR analysis. Format: functional, cell-based. In short, it runs like this:
(§2)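 MH-S alveolar macrophages grown in RPMI 1640 with 10% FBS at 37 °C and 5% CO2. Cells pretreated for 30 min, then given zymosan 10 μg/mL for 6 h. mRNA measured by SYBR Green real-time PCR (95 °C 10 min; 42 cycles of 95 °C 10 s, 60 °C 60 s) with actin as reference. Normalized to control; mean ± SD, n≥3.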

Series [4] concerns the target Tyrosine-protein kinase JAK1 (Mus musculus) (UniProt P52332). Briefly: Inhibition of zymosan-induced JAK1 phosphorylation in mouse MHS cells assessed as phosphorylated JAK1 level at 15 ug/ml by Western blot analysis relative to tubulin (reference value: 2.2). Format: cell-based. In short, it runs like this: (§3)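 MH-S cells pretreated, then stimulated with zymosan 10 μg/mL. Phospho-JAK1 (Y1022/1023), phospho-STAT3 (Y705) and phospho-IKKα/β detected by Western blot against total protein and tubulin. Zymosan time course 1–30 min for JAK1/STAT3 and 1–60 min for IKK. Normalized to control; mean ± SD, n≥3.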
On the technique in general: In western blotting, separated proteins are transferred to a membrane and probed.

Series [5] in a line: Antiinflammatory activity in mouse MHS cells assessed as reduction in zymosan-induced COX2 protein expression at 1.5 ug/ml preincubated for 30 mins followed by zymosan challenge and measured after 6 to 24 hrs by Western blotting analysis relative to control (reference value: 2.2 +/- 1.8). Format: functional.
Series [6] in a line: Effect on PGE2 level in mouse MHS cells at 1.5 to 15 ug/ml after 30 mins. As to conditions: 0.5 h.
Series [7] has as its target I-kappa-B kinase (Mus musculus) (UniProt Q60680+O88351+O88522). Briefly: Effect on IKK phosphorylation in mouse MHS cells assessed as phosphorylated IKK level at 15 ug/ml by Western blot analysis relative to tubulin (reference value: 1). It counts as cell-based.
Series [8] relates to Mus musculus. Briefly: Antiinflammatory activity in zymosan induced C57BL/6 mouse model of lung injury assessed as reduction in immune cell infiltration in BALF at 4 mg/kg, ip pretreated for 3 days followed by zymosan challenge and measured after 24 hrs by Diff-Quick staining based assay. Format: functional, organism-based. In short, it runs like this:
(§4)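 Male C57BL/6 mice, 25–30 g. Dosed i.p. daily for 3 days, then zymosan 4 mg/kg in 40 μL saline given by intratracheal instillation. After 24 h, BALF collected with five 0.2 mL PBS washes and centrifuged. Supernatant assayed for PGE2 and total protein. Cells counted by hemocytometer, and ≥300 cells on stained smears scored for differential counts. Left lung weighed, dried at 48 °C for 48 h, reweighed for wet/dry ratio.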

Series [9] is filed under the species Mus musculus. Briefly: Antiinflammatory activity in mouse MHS cells assessed as reduction in zymosan-induced IL-6 protein expression at 1.5 to 15 ug/ml preincubated for 30 mins followed by zymosan challenge and measured after 6 to 24 hrs. Format: functional, cell-based. In short, it runs like this:
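MH-S cells pretreated for 30 min, then given zymosan 10 μg/mL for 24 h. IL-6 and TNFα protein in culture supernatant assessed by cytokine array. Values normalized to control; mean ± SD, n≥3.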

The test system of series [10] is Mus musculus. Briefly: Antiinflammatory activity in zymosan induced C57BL/6 mouse model of lung injury assessed as reduction in subepithelial collagen deposition/fibrosis at 4 mg/kg, ip pretreated for 3 days followed by zymosan challenge and measured after 24 hrs by Masson's trichrome staining based microscopic analysis. Format: functional, organism-based. In a few lines:
as §1

Series [11] has as its system Mus musculus. Briefly: Antiinflammatory activity in zymosan induced C57BL/6 mouse model of lung injury assessed as reduction in PGE2 production in BALF at 4 mg/kg, ip pretreated for 3 days followed by zymosan challenge and measured after 24 hrs by ELISA. It counts as functional, organism-based. In a few lines: as §4
For orientation: ELISA stands for enzyme-linked immunosorbent assay.

Series [12] is filed under the species Mus musculus. Briefly: Antiinflammatory activity in mouse MHS cells assessed as reduction in zymosan-induced IL-6 mRNA expression preincubated for 30 mins followed by zymosan challenge and measured after 6 to 24 hrs by TRIzol reagent based qRT-PCR analysis. It counts as functional, cell-based. In short, it runs like this:
as §2

Series [13] concerns the target Signal transducer and activator of transcription 3 (Mus musculus) (UniProt P42227). Briefly: Inhibition of zymosan-induced STAT3 phosphorylation in mouse MHS cells assessed as phosphorylated STAT3 level at 15 ug/ml by Western blot analysis relative to tubulin (reference value: 2.1). Format: cell-based. In short, it runs like this:
as §3

For series [14], the system named is Mus musculus. Briefly: Antiinflammatory activity in zymosan induced C57BL/6 mouse model of lung injury assessed as reduction in wet to dry lung edema ratio at 4 mg/kg, ip pretreated for 3 days followed by zymosan challenge and measured after 24 hrs. Format: functional, organism-based. In a few lines:
as §4

The target of series [15] is Tyrosine-protein kinase JAK1 (Mus musculus) (UniProt P52332). Briefly: Inhibition of zymosan-induced JAK1 phosphorylation in mouse MHS cells assessed as phosphorylated JAK1 level at 1.5 ug/ml by Western blot analysis relative to tubulin (reference value: 2.2). It counts as cell-based. In a few lines: as §3
Series [16] deals with Mus musculus. Briefly: Effect on morphological changes in lungs of C57BL/6 mouse at 4 mg/kg, ip administered for 3 days by H and E staining based microscopic analysis. As to conditions: in vivo, 72 h. Format: ADME, organism-based. In a few lines: as §1
The target in series [17] is Signal transducer and activator of transcription 3 (Mus musculus) (UniProt P42227). Briefly: Effect on STAT3 phosphorylation in mouse MHS cells assessed as phosphorylated STAT3 level at 15 ug/ml by Western blot analysis relative to tubulin (reference value: 1). It counts as cell-based.
For series [18], the system named is Mus musculus. Briefly: Antiinflammatory activity in zymosan induced C57BL/6 mouse model of lung injury assessed as reduction in immune cell infiltration at 4 mg/kg, ip pretreated for 3 days followed by zymosan challenge and measured after 24 hrs by H and E staining based microscopic analysis. Format: functional, organism-based. In a few lines:
as §1

The nature of series [19]: Effect on COX2 protein expression in mouse MHS cells at 15 ug/ml after 30 mins by Western blotting analysis relative to tubulin (reference value: 1). It counts as ADME, cell-based. The following applies: 0.5 h.
In series [20] the test system is Mus musculus. Briefly: Antiinflammatory activity in zymosan induced C57BL/6 mouse model of lung injury assessed as reduction in hypertrophic smooth muscle cells at 4 mg/kg, ip pretreated for 3 days followed by zymosan challenge and measured after 24 hrs by H and E staining based microscopic analysis. It counts as functional, organism-based. In short, it runs like this:
as §1

The species entered for series [21] is Mus musculus. Briefly: Antiinflammatory activity in mouse MHS cells assessed as reduction in zymosan-induced COX2 protein expression preincubated for 30 mins followed by zymosan challenge and measured after 6 to 24 hrs by Western blotting analysis. It counts as functional, cell-based.

The source made the active and inactive calls. The rule behind the calls is not given here.

Sequence of Signal transducer and activator of transcription 3 (Mus musculus) (P42227 whole entry): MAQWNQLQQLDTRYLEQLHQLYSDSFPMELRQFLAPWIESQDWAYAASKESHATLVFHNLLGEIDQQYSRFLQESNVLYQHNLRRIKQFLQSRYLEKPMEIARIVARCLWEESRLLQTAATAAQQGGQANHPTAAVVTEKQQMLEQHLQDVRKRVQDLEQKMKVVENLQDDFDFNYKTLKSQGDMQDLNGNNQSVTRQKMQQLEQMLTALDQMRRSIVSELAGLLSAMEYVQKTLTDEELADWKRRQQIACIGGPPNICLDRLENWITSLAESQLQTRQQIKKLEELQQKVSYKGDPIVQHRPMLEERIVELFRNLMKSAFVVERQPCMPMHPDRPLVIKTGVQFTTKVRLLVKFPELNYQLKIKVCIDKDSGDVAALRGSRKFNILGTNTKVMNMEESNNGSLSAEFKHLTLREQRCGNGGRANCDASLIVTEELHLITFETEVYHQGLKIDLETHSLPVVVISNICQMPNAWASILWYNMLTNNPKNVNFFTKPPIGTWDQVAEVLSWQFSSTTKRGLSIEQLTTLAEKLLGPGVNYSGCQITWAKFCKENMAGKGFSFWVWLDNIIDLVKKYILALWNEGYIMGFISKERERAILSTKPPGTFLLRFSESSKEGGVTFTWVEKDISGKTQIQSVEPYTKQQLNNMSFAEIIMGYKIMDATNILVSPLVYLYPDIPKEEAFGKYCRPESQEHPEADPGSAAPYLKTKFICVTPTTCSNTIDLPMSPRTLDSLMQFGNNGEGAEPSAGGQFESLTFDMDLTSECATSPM
Sequence of Tyrosine-protein kinase JAK1 (Mus musculus) (P52332 whole entry): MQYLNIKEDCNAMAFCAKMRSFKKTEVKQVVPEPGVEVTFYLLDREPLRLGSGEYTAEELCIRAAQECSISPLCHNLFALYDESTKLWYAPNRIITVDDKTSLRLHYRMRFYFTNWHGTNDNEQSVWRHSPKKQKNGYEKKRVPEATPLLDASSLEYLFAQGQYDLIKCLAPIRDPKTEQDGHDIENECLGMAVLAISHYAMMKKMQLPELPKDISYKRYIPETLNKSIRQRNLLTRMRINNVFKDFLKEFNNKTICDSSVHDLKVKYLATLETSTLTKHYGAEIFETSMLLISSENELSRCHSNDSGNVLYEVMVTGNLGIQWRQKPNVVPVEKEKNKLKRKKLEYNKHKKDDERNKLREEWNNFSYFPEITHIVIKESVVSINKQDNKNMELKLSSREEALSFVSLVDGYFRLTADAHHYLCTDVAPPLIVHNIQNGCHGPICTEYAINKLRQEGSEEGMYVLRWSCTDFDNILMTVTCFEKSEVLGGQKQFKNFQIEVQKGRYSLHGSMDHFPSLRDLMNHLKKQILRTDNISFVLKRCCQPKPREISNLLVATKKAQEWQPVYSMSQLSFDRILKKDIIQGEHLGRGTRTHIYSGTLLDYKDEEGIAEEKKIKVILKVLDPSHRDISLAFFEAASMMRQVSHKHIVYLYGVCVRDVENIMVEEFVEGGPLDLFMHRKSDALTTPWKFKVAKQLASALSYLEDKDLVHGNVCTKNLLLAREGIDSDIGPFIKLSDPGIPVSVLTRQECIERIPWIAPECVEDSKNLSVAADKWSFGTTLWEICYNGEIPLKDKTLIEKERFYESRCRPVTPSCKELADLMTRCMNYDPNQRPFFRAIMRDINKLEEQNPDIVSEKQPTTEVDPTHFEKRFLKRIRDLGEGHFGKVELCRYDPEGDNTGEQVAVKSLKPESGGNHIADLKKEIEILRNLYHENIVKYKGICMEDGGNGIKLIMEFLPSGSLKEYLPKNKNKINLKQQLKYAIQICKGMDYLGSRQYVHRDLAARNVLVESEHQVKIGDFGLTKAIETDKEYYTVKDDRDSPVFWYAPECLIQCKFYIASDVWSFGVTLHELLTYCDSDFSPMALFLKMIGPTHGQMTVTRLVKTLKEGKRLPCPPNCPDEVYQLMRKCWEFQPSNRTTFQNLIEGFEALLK

With `CC(C)=CCOc1c2occc2cc2ccc(=O)oc12` [PENTOSALEN], the result in the series on Mus musculus [1], in the series with Mus musculus [8], in the series filed under Mus musculus [9], in the series with Mus musculus [10], with Mus musculus [11] and with Mus musculus [14] was Active. In addition, the outcome with Mus musculus [18] and in the series on Mus musculus [20] was Active. The Activity entry in the series filed under Mus musculus [2] was “Dose-dependent effect”; in the series filed under Mus musculus [3], “Dose-dependent effect”; in series [6] it was “Non-Toxic”; in the series listed under Mus musculus [12], “Dose-dependent effect”; with Mus musculus [16], “Non-Toxic”; in the series listed under Mus musculus [21], “Dose-dependent effect”. Besides, the fold change (FC) in series [4] is 1.3; in series [5] it was 2.2; in series [7], 1; in [13], 1.3; in series [15] it was 2.2; in series [17], 1.2. Moreover, in [19], the “fold change (FC)” value is 0.7.

These data come from ChEMBL document CHEMBL4480455, “Anti-inflammatory Property of Imperatorin on Alveolar Macrophages and Inflammatory Lung Injury” (J Nat Prod, 2019).
